# Measurements: ChEMBL document CHEMBL1156507, “The M18 aspartyl aminopeptidase of the human malaria parasite Plasmodium falciparum” (J Biol Chem, 2007)
# System: not listed separately
# Assay: Binding affinity against recombinant Plasmodium falciparum D10 M18AAP
# Summary of the method: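 Recombinant His6-tagged PfM18AAP was expressed in baculovirus-infected Sf9 cells and purified on Ni-NTA-agarose. Enzyme (60 nM) was preincubated 30 min in 50 mM Tris-HCl, pH 7.5, then added to the fluorogenic substrate H-Asp-NHMec. Initial hydrolysis rates were read by fluorescence (ex 370 nm, em 460 nm) with inhibitor present.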
row,SMILES,Ki
1,N[C@@H](CCC(=O)O)P(=O)(O)O,0.34 µM
2,NC(CCCC(=O)O)P(=O)(O)O (centres undefined),105 µM
3,NC(CCC(=O)O)P(=O)(O)c1ccccc1 (centres undefined),> 2000 µM
4,NC(CCP(=O)(O)O)P(=O)(O)O (centres undefined),4.4 µM
5,CP(=O)(O)C(N)CC(=O)O (centres undefined),395 µM
6,NC(CC(=O)O)P(=O)(O)O (centres undefined),27 µM
7,CC(CP(=O)(O)C(N)CCC(=O)O)C(=O)O (centres undefined),42.7 µM
8,CC(CP(=O)(O)C(N)CC(=O)O)C(=O)O (centres undefined),183 µM

# System: Plasmodium falciparum
# Assay: Binding affinity against recombinant Plasmodium falciparum D10 M18AAP at 1.83 mM
# Summary of the method: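 Phosphonic/phosphinic amino-acid analogues and phosphinate dipeptides tested on rPfM18AAP in the fluorogenic assay: initial rate of H-Asp-NHMec hydrolysis (ex 370/em 460 nm) at pH 7.5, enzyme preincubated 30 min in 50 mM Tris-HCl; inhibited rates compared with an enzyme-plus-substrate control.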
row,SMILES,Activity
1,NC(CCC(=O)O)P(=O)(O)c1ccccc1 (centres undefined),20%
